ChEMBL document CHEMBL1124079, “Methotrexate analogues. 31. Meta and ortho isomers of aminopterin, compounds with a double bond in the side chain, and a novel analogue modified at the alpha-carbon: chemical and in vitro biological studies” (J Med Chem, 1988)
pIC50: −log10 of the molar value. Blank lines part the entries; values can stand above or below the compound they belong to.

What was measured:
[1] = molecular target: T1, Dihydrofolate reductase (Mus musculus) (UniProt P00375); test: Inhibitory activity against dihydrofolate reductase(DHFR) isolated from L1210 murine leukemia cells at 50 uM; type: cell-free
T1 sequence (whole entry): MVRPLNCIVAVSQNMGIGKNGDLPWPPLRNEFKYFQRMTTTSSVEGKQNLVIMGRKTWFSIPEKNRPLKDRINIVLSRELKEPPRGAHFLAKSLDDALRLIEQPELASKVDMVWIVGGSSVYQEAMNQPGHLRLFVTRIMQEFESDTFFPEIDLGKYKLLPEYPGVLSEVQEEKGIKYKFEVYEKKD

L1210 [2] = test: Inhibitory activity against growth of mouse L1210 leukemia cells; type: functional, cell-based
L1210 [3] = test: Growth inhibitory activity against cultured L1210 cells; type: functional, cell-based; settings: Mus musculus
Dihydrofolate reductase [4] = molecular target: T2, Dihydrofolate reductase (Mus musculus, UniProt P00375); test: Inhibitory activity against dihydrofolate reductase(DHFR)
T2 sequence (P00375 whole entry): T1 sequence (whole entry)
In short: (§1)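 DHFR purified from L1210 murine leukemia cells by affinity chromatography on MTX-Sepharose, then used as the enzyme source for inhibitor titration; IC50 read from the enzyme-activity titration curve.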

Dihydrofolate reductase [5] = molecular target: T2, Dihydrofolate reductase; test: Inhibitory activity against dihydrofolate reductase(DHFR) isolated from L1210 murine leukemia cells; type: cell-free; in short: as §1
L1210 [6] = test: Inhibitory activity against cultured L1210 cells; settings: Mus musculus
L1210 [7] = test: Inhibitory activity against L1210 cells; type: functional, cell-based; settings: Mus musculus
L1210 ( R81) [8] = test: Inhibitory activity against L1210/R81 cells; type: functional, cell-based; settings: Mus musculus
L1210 ( R81) [9] = test: Inhibition of the growth of the MTX-resistant L1210/R81 cell line; type: functional, cell-based; settings: Mus musculus

inhibition [1]: 20%
pIC50 (L1210 [2]): 4.19
SMILES: Nc1nc(N)c2nc(CNc3ccccc3C(=O)NC(CCC(=O)O)C(=O)O)cnc2n1 (centres undefined)

pIC50 (L1210 [3]): 7.51
pIC50 (Dihydrofolate reductase [4]): 4.34
SMILES: Nc1nc(N)c2nc(CNc3ccc(C(=O)NC(C/C=C/C(=O)O)C(=O)O)cc3)cnc2n1 (centres undefined)

pIC50 (L1210 [2]): 5.82
pIC50 (Dihydrofolate reductase [5]): 3.70
SMILES: Nc1nc(N)c2nc(CNc3cccc(C(=O)NC(CCC(=O)O)C(=O)O)c3)cnc2n1 (centres undefined)

SMILES: Nc1nc(N)c2nc(CNc3ccc(C(=O)N[C@@H](CCC(=O)O)C(=O)O)cc3)cnc2n1 [AMINOPTERIN]
pIC50 (Dihydrofolate reductase [5]): 8.70

SMILES: CN(Cc1cnc2nc(N)nc(N)c2n1)c1ccc(C(=O)N[C@@H](CCC(=O)O)C(=O)O)cc1 [METHOTREXATE]
pIC50 (L1210 [6]): 8.30

pIC50 (Dihydrofolate reductase [4]): 7.42
pIC50 (L1210 [7]): 4.92
pIC50 (L1210 ( R81) [8]): 3.74
SMILES: CN(Cc1cnc2nc(N)nc(N)c2n1)c1ccc(C(=O)N(CCC(=O)O)CC(=O)O)cc1

pIC50 (L1210 [3]): 6.46
pIC50 (Dihydrofolate reductase [4]): 4.49
pIC50 (L1210 ( R81) [9]): < 3.52
SMILES: CN(Cc1cnc2nc(N)nc(N)c2n1)c1ccc(C(=O)NC(C/C=C/C(=O)O)C(=O)O)cc1 (centres undefined)
